Published values from different studies.
Target: Myosin light chain kinase, smooth muscle (MYLK, Homo sapiens, UniProt Q15746)

Cc1cc(NC(=O)c2cccc3cc(-c4cccc5[nH]nc(N)c45)ccc23)ccc1F — activity vs control (enzyme activity, inhibitor; 0.1 µM): 89%
O=C(Nc1cnn(-c2csc(C(=O)NC3COC3)c2)c1)Nc1ccccc1Cl — remaining activity (enzyme activity, inhibitor; 5 µM): 97.5%
Oc1cccc(-c2nc(N3CCOCC3)c3oc4ncccc4c3n2)c1 — remaining signal (cell-free assay; 0.5 µM): 77.1%
Oc1cccc(-c2nc(N3CCOCC3)c3oc4ncccc4c3n2)c1 — remaining activity (enzyme activity, inhibitor; 10 µM): 48%
C[C@@H]1CCN(c2nccc(-c3cnn4ncccc34)n2)C1 — remaining binding (binding; 1 µM): 92%
CN1CC(Oc2cnc(C#N)cc2-c2ccn3nc(NC(=O)C4CC4)cc3c2)C1 — inhibition (enzyme activity, inhibitor; 1 µM): -19%
Cn1cncc1C1=CN(c2ncnc3[nH]cnc23)CCS1 — inhibition (enzyme activity, inhibitor, radiometric; 2 µM): 91.1%
CNC(=O)Nc1ccc2c(c1)[C@@]1(CC2)OC(=O)N(CC(=O)N(Cc2ccc(F)cc2)[C@@H](C)C(F)(F)F)C1=O — remaining binding (cell-free assay, competition with immobilised ligand; 1 µM): 88%
Cn1c2c(Cl)c(Cl)ccc2c2cc[nH]c(=O)c21 — ΔTm (thermal stability, DSF; 10 µM): 2.4 °C
Oc1ccc(-c2nc(-c3ccncc3)c(-c3ccc(F)cc3)[nH]2)cc1 — remaining signal (cell-free assay; 0.5 µM): 106%
O=C(N1CCS(=O)(=O)CC1)N1C[C@H](c2ccc(OC(F)(F)F)cc2)C[C@H](c2nc(C3CC3)no2)C1 — remaining binding (cell-free assay, competition with immobilised ligand; 1 µM): 100%
COc1cc(Nc2cnc(C#N)c(O[C@H](C)CN(C)C)n2)ncc1-c1cnn(C)c1 — remaining activity (enzyme activity, inhibitor, radiometric; 10 µM): 103%
COc1cc(Cl)c(C(=O)N[C@@H](CN[C@H]2CC[C@@H](N)CC2)Cc2ccc(C#N)cc2)cc1-c1ccc(CN[C@H](C)c2ccc(C)cc2)o1 — remaining activity (enzyme activity, inhibitor; 1 µM): 95%
C[C@H](NC(=O)c1cnc2n1[C@](C)(Cc1ccc(C#N)cc1)C(=O)N2c1cc(Cl)c(F)c(Cl)c1)C(=O)NC1(c2ccccn2)CC1 — remaining binding (cell-free assay, competition with immobilised ligand; 1 µM): 100%
Nc1nc(NC2CCCCC2)sc1C(=O)c1ccccc1 — remaining activity (enzyme activity, inhibitor; 10 µM): 44%
Cc1c(NC(=O)c2cc(C(N)=O)nc3cc(F)ccc23)c(C(F)(F)F)nn1Cc1ccc(C#N)cc1 — remaining binding (binding, competition with immobilised ligand; 1 µM): 65%
CCN1CCN(Cc2ccc(NC(=O)c3ccc(C)c(Oc4ccnc5[nH]ccc45)c3)cc2C(F)(F)F)CC1 — inhibition (target engagement in cells, inhibitor, chemoproteomics; Huh-7; 1 µM): -23.4%
COc1ccc2c(c1)O[C@@H](c1ccc(OC)c(OC)c1)C[C@H]2NC(=O)C1(c2ccc3c(c2)OC(F)(F)O3)CC1 — remaining binding (cell-free assay, competition with immobilised ligand; 1 µM): 85%
O=C1Nc2ccc(Cl)cc2C1=Cc1cc(Cl)c(O)c(Cl)c1 — remaining signal (cell-free assay; 0.5 µM): 62.3%
Nc1ncnc2occ(-c3ccc(NC(=O)Nc4cc(C(F)(F)F)ccc4F)cc3)c12 — remaining activity (enzyme activity, inhibitor; 20 µM): 42%
O=C(Nc1ccc(Oc2ccc(F)cc2)cc1)N1CCc2ncccc2[C@H]1c1ccc(F)cc1 — remaining binding (cell-free assay, competition with immobilised ligand; 1 µM): 100%
CCN(CC)c1ccc(C2=NNC(=O)CC2C)cc1[N+](=O)[O-] (centres unmarked) — remaining activity (enzyme activity, inhibitor; 10 µM): 90%
CN(C)c1ncnc(-c2ccc3nc(Nc4cc(CN5CCN(C(=O)CC(F)(F)F)CC5)ccn4)[nH]c3c2)c1Cl — remaining binding (cell-free assay, competition with immobilised ligand; 1 µM): 68%
Cn1cnc(Br)c1C1=CN(c2ncnc3[nH]cnc23)CCS1 — inhibition (enzyme activity, inhibitor, radiometric; 2 µM): 93.4%
CC(C)(C)c1nc2c(s1)c1nc(N)ncc1c1ccc(NS(=O)(=O)c3c(F)cccc3F)c(F)c12 — remaining activity (enzyme activity, inhibitor, radiometric; 1 µM): 87%
Cc1nc(N2CC[C@@H](O)C2)ncc1-c1cc(C(F)(F)F)cc2[nH]ncc12 — remaining binding (binding, competition with immobilised ligand; 1 µM): 100%
